Experimental data from the EternaBench riboswitch data.

Tests used:
MS2 coat protein [1] = experiment: apparent Kd, MS2 coat protein; higher = weaker binding; RNA-MaP array; theophylline 2 mM where present
Method in brief: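 Binding was read on Illumina sequencing-chip clusters where stalled E. coli RNA polymerase had transcribed each design. A titration of SNAP-549-labelled MS2 coat protein began at 0.7 or 1.5 nM and doubled to 3 µM, once without ligand and once with constant ligand, in 100 mM Tris-HCl pH 7.5, 80 mM KCl, 4 mM MgCl2, BSA, DTT, yeast tRNA and Tween-20. The apparent Kd is the median of filtered per-cluster binding-curve fits, based on green signal normalised to red-channel RNA signal and control-cluster median Fmax.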

MS2 coat protein [2] = experiment: apparent Kd, MS2 coat protein; higher = weaker binding; RNA-MaP array
Method in brief: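 On an Illumina sequencing chip, sequenced DNA templates served for transcription of the designed RNAs, which were then bound at room temperature by fluorescently labeled MS2 coat protein at 1.5 nM to 3 μM, with or without input ligand. Apparent Kd is the median of the fits to each cluster's binding curve. Only designs measured on at least 10 clusters were kept.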

[3] = designed as: ON switch for theophylline, no ligand
[4] = ligand present: theophylline, designed as: ON switch for theophylline
[5] = designed as: OFF switch for theophylline, no ligand
[6] = ligand present: theophylline, designed as: OFF switch for theophylline

GCAAUAACGAUUGAUACCAGCAUGUUAACAUGAGGAUCACCCAUGUUAAGGAUAACAUAAUGCCCUUGGCAGCAACGGAAAGCCG
apparent Kd (MS2 coat protein [1]; [3]): 24.3 nM | apparent Kd (MS2 coat protein [1]; [4]): 14 nM

AUAAGUACGUCAGAUACCAGACAGCCAGACUUACAUGAGGAUCACCCAUGUGGAUGGACGGUCCCUUGGCAGCUGGCCGCAAAAG
apparent Kd (MS2 coat protein [1]; [3]): 213 nM | apparent Kd (MS2 coat protein [1]; [4]): 14.2 nM

GAGCUGAUGUAGAGUGGAUAUCCUUGAGAUACCAGUACAGAAAUGUACCCUUGGCAGCUCUUCUUUACAUGAGGAUCACCCAUGU
apparent Kd (MS2 coat protein [1]; [5]): 13.1 nM | apparent Kd (MS2 coat protein [1]; [6]): 17.5 nM

AAUAACAUGAGGAUCACCCAUGUAAAAGAUACCAGAGUGAUGAUCCUCCCUUGGCAGCUUAACGCUGAUUGAUUACAAUCAGCGA
apparent Kd (MS2 coat protein [1]; [3]): 57.6 nM | apparent Kd (MS2 coat protein [1]; [4]): 173 nM

AGAUUACAUGUUUUAAUAAGAUAAACUGAUACCAGUGUAUAUAUUCACCCUUGGCAGCAGCAACAUGAGGAUCACCCAUGUAUUA
apparent Kd (MS2 coat protein [1]; [3]): 16 nM | apparent Kd (MS2 coat protein [1]; [4]): 15.2 nM

ACAUGAGGAUCACCCAUGUUCCUCAUUGAUACCAGUGAAUUUAGACGCCCUUGGCAGCGAGUUUUUUUAUAAGUUUUUUUUUUUU
apparent Kd (MS2 coat protein [1]; [5]): 665 nM | apparent Kd (MS2 coat protein [1]; [6]): 1160 nM

UUAAAUGUGACGGAUACCAGCGUGUUGUAGAACAUGAGGAUCACCCAUGUAGUGAUCAUGCGCCCUUGGCAGCUGGUAUGUUUGA
apparent Kd (MS2 coat protein [1]; [3]): 379 nM | apparent Kd (MS2 coat protein [1]; [4]): 607 nM

AGUGUUAUAACUGAUACCAGACCUUUGCUUAUACAUGAGGAUCACCCAUGUAAAAUGGCGGUCCCUUGGCAGCAGAGAAUACACA
apparent Kd (MS2 coat protein [1]; [3]): 33.5 nM | apparent Kd (MS2 coat protein [1]; [4]): 12.5 nM

GGUGGCUGGACUGAUACCAGCCACCACCGAUAGACCACAUGAGGAUCACCCAUGUUGGGUGGCCCUUGGCAGCAGUCUAGCUGCC
apparent Kd (MS2 coat protein [1]; [3]): 561 nM | apparent Kd (MS2 coat protein [1]; [4]): 1240 nM

GAUAGUUGAAGGGAUACCAGCCUGGACAUGAGGAUCACCCAUGUAGCAUGUUUGAAACUGGGCCCUUGGCAGCCCAUAUUGUGUA
apparent Kd (MS2 coat protein [1]; [3]): 22.4 nM | apparent Kd (MS2 coat protein [1]; [4]): 14.4 nM

AAUAACAUGAGGAUCACCCAUGUAAAAGAUACCAGAGUGAUGAUCCUCCCUUGGCAGCUUAAUAACGCUAUUGGAAACAAUAGCG
apparent Kd (MS2 coat protein [1]; [3]): 78.2 nM | apparent Kd (MS2 coat protein [1]; [4]): 122 nM

CGAGUCCGCUGAUGGGCUAAGUCAGGUGAUACCAGCCACUCCCGCGGCCCUUGGCAGCACAUGAGGAUCACCCAUGUAGGGCUUG
apparent Kd (MS2 coat protein [1]; [5]): 19.6 nM | apparent Kd (MS2 coat protein [1]; [6]): 338 nM

UUAUUUAUAAUGGAUACCAGUCGUAUGGCCCGGCAUCCUGACAUGAGGAUCACCCAUGUCGACCCUUGGCAGCUGUUAUGGGUUU
apparent Kd (MS2 coat protein [1]; [5]): 13.5 nM | apparent Kd (MS2 coat protein [1]; [6]): 20 nM

AUCGUACCUGAGGAUACCAGCAUGUGAUCAUAACAUGAGGAUCACCCAUGUAAUCAGUGAUGCCCUUGGCAGCUUAGUCGAUACA
apparent Kd (MS2 coat protein [1]; [3]): 75.5 nM | apparent Kd (MS2 coat protein [1]; [4]): 45.2 nM

AGACAUGAGGAUCACCCAUGUAGCAUGGAUACCAGAUCCAGAUUUAUCCCUUGGCAGCUGUGGUACAGUGAUGGAUUGCUCCUAG
apparent Kd (MS2 coat protein [1]; [5]): 79 nM | apparent Kd (MS2 coat protein [1]; [6]): 122 nM

AUGUCGUUGAAUAUAGCGGCUUGGUGUGAUACCAGAAUGAUCUAAUUCCCUUGGCAGCAUUACAUGAGGAUCACCCAUGUUCAGG
apparent Kd (MS2 coat protein [1]; [3]): 24 nM | apparent Kd (MS2 coat protein [1]; [4]): 23.9 nM

UGUAUGUGAUUUGAUACCAGAUCAGCUGGUUAUACAUGAGGAUCACCCAUGUUACUUUGGGUCCCUUGGCAGCAAAUCGCAUACU
apparent Kd (MS2 coat protein [1]; [3]): 487 nM | apparent Kd (MS2 coat protein [1]; [4]): 28.4 nM

AUACCUAAUGUUACGUUUUCCUUUUCAGAUACCAGACUUUACGUUGUCCCUUGGCAGCUGUAUUACAUGAGGAUCACCCAUGUUG
apparent Kd (MS2 coat protein [1]; [3]): 22 nM | apparent Kd (MS2 coat protein [1]; [4]): 29.7 nM

ACUUUGUCGGGUGAUACCAGCCUCGGCACAUCUCGUGCCGAACAUGAGGAUCACCCAUGUGGCCCUUGGCAGCACAUGACAAAUC
apparent Kd (MS2 coat protein [1]; [3]): 341 nM | apparent Kd (MS2 coat protein [1]; [4]): 59.5 nM

ACAUGAGGAUCACCCAUGUAAGGUCUUGAUACCAGACGAGAAGUAGUCCCUUGGCAGCAAAUACGUGAGGGUCACACAUGUGUAA
apparent Kd (MS2 coat protein [1]; [5]): 23 nM | apparent Kd (MS2 coat protein [1]; [6]): 46 nM

CUCGAGUUAUGAGAUACCAGACUAUAGUUUACAUGAGGAUCACCCAUGUUAUGGGUGGUAGUCCCUUGGCAGCUCAUAUGUUUAA
apparent Kd (MS2 coat protein [1]; [5]): 225 nM | apparent Kd (MS2 coat protein [1]; [6]): 812 nM

GCACCAGGUACGGAUACCAGACUCUGCCGAUUGGGUGAACAUGAGGAUCACCCAUGUUAGGUCCCUUGGCAGCCGUACCUGGUGC
apparent Kd (MS2 coat protein [1]; [5]): 28.3 nM | apparent Kd (MS2 coat protein [1]; [6]): 487 nM

ACUCGGUGUUUGUUGCUCCGAGUACGUGAUACCAGUUAAUUUUAUGGCCCUUGGCAGCAUGGGACAUGAGGAUCACCCAUGUUUA
apparent Kd (MS2 coat protein [1]; [3]): 375 nM | apparent Kd (MS2 coat protein [1]; [4]): 396 nM

UCCCGAAAGAAGAAGGGUACACCGAGCUGGUAACACAGCAAAACAUGAGGAUCACCCAUGUCUGAACAGGAUAUUCCGCGAGUA
apparent Kd (MS2 coat protein [2]; designed as: ON switch for flavin mononucleotide, no ligand): 31.9 nM | apparent Kd (MS2 coat protein [2]; ligand present: flavin mononucleotide, designed as: ON switch for flavin mononucleotide): 25.5 nM

GUAACGUGCAAAGGAUAUAUACAUGAGGAUCACCCAUGUCGGAAUGAGAUCAAGGUCGCUCGCCUAUAGAAGGUUGGCGCUACU
apparent Kd (MS2 coat protein [2]; designed as: OFF switch for flavin mononucleotide, no ligand): 86.7 nM | apparent Kd (MS2 coat protein [2]; ligand present: flavin mononucleotide, designed as: OFF switch for flavin mononucleotide): 43.9 nM
